Read-outs that look alike come from different tables or passages of the source.
Key:
[1] = system: HuCCA-1 cholangiocarcinoma cell line; assay: Cytotoxicity assay; format: cell-based; conditions: Homo sapiens, HuCC-A1, 48 h, read-out: Cytotoxic activity IC50, HuCCA-1
Method in brief: (§1)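 Cells were pre-plated in medium, then an equal volume of medium holding serial dilutions of the test compound was added to reach the final concentrations. Controls were DMSO (negative) and etoposide and/or doxorubicin (positive). Plates were incubated a further 48 h and surviving cells were counted by MTT. IC50 is the concentration giving 50% growth inhibition relative to the DMSO control.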

[2] = system: HepG2 hepatocellular carcinoma cell line; assay: Cytotoxicity assay; format: cell-based, human; conditions: for IC50: Homo sapiens, HepG2, 48 h; for Cytotoxic activity IC50, HepG2: 48 h, MTT
Method in brief: as §1

[3] = system: A549 lung carcinoma cell line; assay: Cytotoxicity assay; format: cell-based, human; conditions: for IC50: Homo sapiens, A549, 48 h
Method in brief: as §1

[4] = system: MOLT-3 lymphoblastic leukemia cell line; assay: Cytotoxicity assay; format: cell-based; conditions: Homo sapiens, MOLT-3, 48 h, read-out: Cytotoxic activity IC50, MOLT-3
Method in brief: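 MOLT-3 cells received an equal volume of additional medium with serial dilutions of the test compound to reach the final concentrations. DMSO served as the negative control and etoposide and/or doxorubicin as the positive control. After a further 48 h incubation, surviving cells were counted by XTT. IC50 is the concentration inhibiting growth by 50% versus the DMSO control.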

[5] = system: T47D hormone-dependent breast cancer; assay: Cytotoxicity assay; format: cell-based; conditions: Homo sapiens, 48 h, read-out: Cytotoxic activity IC50, T47D
Method in brief: as §1

[6] = system: MDA-MB-231 hormone-independent breast cancer; assay: Cytotoxicity assay; format: cell-based; conditions: Homo sapiens, MDA-MB-231, 48 h, read-out: Cytotoxic activity IC50, MDA-MB-231
Method in brief: as §1

Cytotoxicity assay = format: cell-based; conditions: human, MRC-5 normal embryonic lung cells
Method in brief: as §1

FGFR1 tyrosine kinase = FGFR1 tyrosine kinase (Homo sapiens, UniProt P11362); assay: ADP-Glo kinase assay, FGFR1; format: biochemical; conditions: for inhibition at 1 µM: read-out: % inhibition of FGFR1
[7] = read-out: Cytotoxic activity IC50, HepG2
[8] = read-out: Cytotoxic activity IC50, A549
[9] = read-out: Cytotoxic activity, HepG2 (class NC)

Sequence of FGFR1 tyrosine kinase (P11362 22-822): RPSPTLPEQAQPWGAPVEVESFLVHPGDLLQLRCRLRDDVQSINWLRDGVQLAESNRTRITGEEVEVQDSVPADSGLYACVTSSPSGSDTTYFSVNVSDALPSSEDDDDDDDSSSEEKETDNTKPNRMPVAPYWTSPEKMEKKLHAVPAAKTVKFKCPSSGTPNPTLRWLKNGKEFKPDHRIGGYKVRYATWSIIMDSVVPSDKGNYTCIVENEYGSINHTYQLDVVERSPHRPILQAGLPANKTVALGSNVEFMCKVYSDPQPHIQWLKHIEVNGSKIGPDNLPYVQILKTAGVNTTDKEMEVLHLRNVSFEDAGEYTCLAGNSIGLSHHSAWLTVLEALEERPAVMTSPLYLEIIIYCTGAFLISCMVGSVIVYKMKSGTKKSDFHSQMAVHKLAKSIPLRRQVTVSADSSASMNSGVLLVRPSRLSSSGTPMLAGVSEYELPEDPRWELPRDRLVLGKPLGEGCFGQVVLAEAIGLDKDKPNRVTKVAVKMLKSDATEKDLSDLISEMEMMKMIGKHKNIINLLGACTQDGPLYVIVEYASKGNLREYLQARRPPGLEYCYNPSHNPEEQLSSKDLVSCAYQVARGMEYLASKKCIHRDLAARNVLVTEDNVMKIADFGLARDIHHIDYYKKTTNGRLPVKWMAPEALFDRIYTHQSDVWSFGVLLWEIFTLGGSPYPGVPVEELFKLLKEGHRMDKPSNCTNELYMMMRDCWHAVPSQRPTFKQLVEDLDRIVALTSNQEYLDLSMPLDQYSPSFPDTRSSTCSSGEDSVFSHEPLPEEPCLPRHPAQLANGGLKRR

SMILES	IC50 (FGFR1 tyrosine kinase)	inhibition at 1 µM (FGFR1 tyrosine kinase)	IC50 [1]	IC50 [2, 7]	IC50 [3, 8]	IC50 [4]	IC50 [5]	IC50 [6]	IC50 at 48 h (Cytotoxicity assay)	Cytotoxic activity IC50, HepG2 [2]	IC50 [2, 9]	Cytotoxic activity IC50, A549 ([3]; A549, 48 h, MTT)	IC50 ([3]; read-out: Cytotoxic activity, A549 (class NC))
COc1cccc2c1C(=O)c1c(O)c3c(c(O)c1C2=O)C[C@@](O)(C(=O)CO)C[C@@H]3O[C@H]1C[C@H](N)[C@H](O)[C@H](C)O1 [doxorubicin, reference compound]			0.42 ± 0.02 µM	0.57 ± 0.05 µM	0.37 ± 0.02 µM		0.84 ± 0.01 µM	1.84 ± 0.13 µM	2.79 ± 0.11 µM				
COc1cccc(/C=C/C(=O)c2cccc(NC3=C(Cl)C(=O)c4ccccc4C3=O)c2)c1OC [Compound 1, (E)-2-Chloro-3-((3-(3-(2,3-dimethoxyphenyl)acryloyl)phenyl)amino)naphthalene-1,4-dione]	0.00091 ± 8e-05 µM	> 70%	1.16 ± 0.4 µM	5.13 ± 0.15 µM	6.12 ± 1.56 µM	1.24 ± 0.03 µM	1.81 ± 0.04 µM	1.08 ± 0.12 µM	4.96 ± 0.14 µM				
COc1cc([C@@H]2c3cc4c(cc3[C@@H](O[C@@H]3O[C@@H]5CO[C@@H](C)O[C@H]5[C@H](O)[C@H]3O)[C@H]3COC(=O)[C@H]23)OCO4)cc(OC)c1O [etoposide, reference compound]				33.98 ± 0.01 µM		0.041 ± 0.003 µM							
COc1cccc(/C=C/C(=O)c2ccc(NC3=C(Cl)C(=O)c4ccccc4C3=O)cc2)c1 [Compound 6, (E)-2-Chloro-3-((4-(3-(3-methoxyphenyl)acryloyl)phenyl)amino)naphthalene-1,4-dione]			11.1 ± 0.37 µM	6.88 ± 2.72 µM	13.5 ± 1.49 µM	1.78 ± 0.06 µM	2.1 ± 0.12 µM	1.31 ± 0.03 µM	2.69 ± 0.15 µM				
COc1cc(/C=C/C(=O)c2cccc(NC3=C(Cl)C(=O)c4ccccc4C3=O)c2)cc(OC)c1OC [Compound 3, (E)-2-Chloro-3-((3-(3-(3,4,5-trimethoxyphenyl)acryloyl)phenyl)amino)naphthalene-1,4-dione]			4.72 ± 0.48 µM	16.9 ± 0.74 µM	51.6 ± 10.3 µM	0.99 ± 0.12 µM	1.15 ± 0.08 µM	1.05 ± 0.04 µM	2.52 ± 0.26 µM				

Continued, in another order:

IC50 (FGFR1 tyrosine kinase)	inhibition at 1 µM (FGFR1 tyrosine kinase)	SMILES	IC50 [1]	IC50 [2, 7]	IC50 [3, 8]	IC50 [4]	IC50 [5]	IC50 [6]	IC50 at 48 h (Cytotoxicity assay)	Cytotoxic activity IC50, HepG2 [2]	IC50 [2, 9]	Cytotoxic activity IC50, A549 ([3]; A549, 48 h, MTT)	IC50 ([3]; read-out: Cytotoxic activity, A549 (class NC))
0.00033 ± 1e-05 µM	> 70%	O=C(/C=C/c1ccc(O)cc1)c1cccc(NC2=C(Cl)C(=O)c3ccccc3C2=O)c1 [Compound 5, (E)-2-Chloro-3-((3-(3-(4-hydroxyphenyl)acryloyl)phenyl)amino)naphthalene-1,4-dione]	5.65 ± 0.08 µM	13.07 ± 0.12 µM	31.9 ± 3.71 µM	2.19 ± 0.26 µM	5.75 µM	3.33 ± 0.08 µM	11 ± 0.99 µM				
0.00169 ± 0.00071 µM		COc1cc(/C=C/C(=O)c2ccc(NC3=C(Cl)C(=O)c4ccccc4C3=O)cc2)cc(OC)c1OC [Compound 8, (E)-2-Chloro-3-((4-(3-(3,4,5-trimethoxyphenyl)acryloyl)phenyl)amino)naphthalene-1,4-dione]	4.72 ± 0.33 µM	10.87 ± 0.01 µM	25.8 ± 3.55 µM	0.81 ± 0.02 µM	1.61 ± 0.07 µM	1.09 ± 0.02 µM	2.92 ± 0.36 µM				
0.0015 ± 0.00028 µM	> 70%	COc1ccc(/C=C/C(=O)c2cccc(NC3=C(Cl)C(=O)c4ccccc4C3=O)c2)c(OC)c1OC [Compound 2, (E)-2-Chloro-3-((3-(3-(2,3,4-trimethoxyphenyl)acryloyl)phenyl)amino)naphthalene-1,4-dione]	8.87 ± 1.03 µM	16.3 ± 0.44 µM	33.5 ± 0.17 µM	1.81 ± 0.05 µM	2.32 ± 0.08 µM	1.79 ± 0.12 µM	2.6 ± 0.04 µM				
0.00313 ± 0.00067 µM	> 70%	O=C(/C=C/c1ccc(O)cc1)c1ccc(NC2=C(Cl)C(=O)c3ccccc3C2=O)cc1 [Compound 10, (E)-2-Chloro-3-((4-(3-(4-hydroxyphenyl)acryloyl)phenyl)amino)naphthalene-1,4-dione]	7.7 ± 2.85 µM	57.5 ± 1.28 µM	44.1 ± 4.06 µM	2.35 ± 0.39 µM	3.21 ± 0.06 µM	1.37 ± 0.07 µM	8.31 ± 3.3 µM				
0.00085 ± 8e-05 µM	> 70%	COc1ccc(/C=C/C(=O)c2ccc(NC3=C(Cl)C(=O)c4ccccc4C3=O)cc2)cc1OC [Compound 7, (E)-2-Chloro-3-((4-(3-(3,4-dimethoxyphenyl)acryloyl)phenyl)amino)naphthalene-1,4-dione]	7.32 ± 0.37 µM		62.06 ± 0.14 µM	1.27 ± 0.12 µM	1.86 ± 0.06 µM	1.16 ± 0.03 µM	2.93 ± 0.16 µM	inactive	> 50 µg/mL		
0.0005 ± 4e-05 µM		COc1ccc(/C=C/C(=O)c2ccc(NC3=C(Cl)C(=O)c4ccccc4C3=O)cc2)cc1O [Compound 9, (E)-2-Chloro-3-((4-(3-(3-hydroxy-4-methoxyphenyl)acryloyl)phenyl)amino)naphthalene-1,4-dione]	6.85 ± 1.2 µM			0.83 ± 0.01 µM	24.1 ± 1.61 µM	6.81 ± 0.52 µM	14.94 ± 0.09 µM	inactive	> 50 µg/mL	inactive	> 50 µg/mL
0.00096 ± 5e-05 µM	> 70%	COc1cc(/C=C/C(=O)c2cccc(NC3=C(Cl)C(=O)c4ccccc4C3=O)c2)cc(OC)c1O [Compound 4, (E)-2-Chloro-3-((3-(3-(4-hydroxy-3,5-dimethoxyphenyl)acryloyl)phenyl)amino)naphthalene-1,4-dione]	7.06 ± 1.36 µM	12.8 ± 0.42 µM	25 ± 4.22 µM	1.1 ± 0.14 µM	2.12 ± 0.11 µM	1.43 ± 0.11 µM	2.9 ± 0.48 µM				

— PMC10500653 (ACS Omega, 2023)
